ChEMBL document CHEMBL1148425, “New fatty acid oxidation inhibitors with increased potency lacking adverse metabolic and electrophysiological properties” (Bioorg Med Chem Lett, 2004)

Legend:
[1] = Metabolic stability (% remaining at 30 mins) in human S9.; format: ADME; conditions: human S9 fraction
Procedure, shortened: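 Incubated 30 min with human liver S9 (2 mg/mL protein, NADH added), n=2. Reported as % parent remaining.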

[2] = target: T1, Peroxisomal acyl-coenzyme A oxidase 1 (Rattus norvegicus) (UniProt P07872); assay: Inhibition of rat heart mitochondrial Palmitoyl-CoA oxidation at 30 uM
T1 sequence (whole entry): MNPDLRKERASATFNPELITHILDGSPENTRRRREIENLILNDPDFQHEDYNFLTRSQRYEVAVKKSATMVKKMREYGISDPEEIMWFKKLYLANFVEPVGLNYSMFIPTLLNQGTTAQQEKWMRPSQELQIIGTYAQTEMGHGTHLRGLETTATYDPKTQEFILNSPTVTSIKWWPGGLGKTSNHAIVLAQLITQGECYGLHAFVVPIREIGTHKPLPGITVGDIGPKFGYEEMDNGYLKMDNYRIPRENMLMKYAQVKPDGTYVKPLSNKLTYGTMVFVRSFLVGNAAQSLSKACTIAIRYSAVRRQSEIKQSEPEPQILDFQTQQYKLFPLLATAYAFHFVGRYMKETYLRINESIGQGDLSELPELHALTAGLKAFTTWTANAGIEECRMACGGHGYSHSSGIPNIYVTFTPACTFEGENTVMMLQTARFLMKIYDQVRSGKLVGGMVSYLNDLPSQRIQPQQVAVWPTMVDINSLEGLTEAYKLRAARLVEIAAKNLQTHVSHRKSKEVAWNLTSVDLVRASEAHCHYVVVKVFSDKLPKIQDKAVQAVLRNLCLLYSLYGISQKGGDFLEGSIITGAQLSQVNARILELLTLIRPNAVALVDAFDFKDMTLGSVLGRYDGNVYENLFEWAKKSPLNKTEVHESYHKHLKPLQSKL
Procedure, shortened: (§1)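 Rat heart mitochondrial preparations incubated with 1-[¹⁴C]-palmitoylCoA as the long-chain fatty acid oxidation substrate. Oxidation inhibition was reported as % inhibition at the listed test concentration, averaged from two or three measurements.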

[3] = target: T1, Peroxisomal acyl-coenzyme A oxidase 1 (Rattus norvegicus); assay: Inhibition of rat heart mitochondrial Palmitoyl-CoA oxidation at 100 uM; procedure, shortened: as §1
Cytochrome P450 2C9 = Cytochrome P450 2C9 (Homo sapiens, UniProt P11712); assay: Inhibition of cytochrome P450 2C9 (human)
Cytochrome P450 1A2 = target: T2, Cytochrome P450 1A2 (Homo sapiens, UniProt P05177); assay: Inhibition of human cytochrome P450 1A2
T2 sequence (P05177 whole entry): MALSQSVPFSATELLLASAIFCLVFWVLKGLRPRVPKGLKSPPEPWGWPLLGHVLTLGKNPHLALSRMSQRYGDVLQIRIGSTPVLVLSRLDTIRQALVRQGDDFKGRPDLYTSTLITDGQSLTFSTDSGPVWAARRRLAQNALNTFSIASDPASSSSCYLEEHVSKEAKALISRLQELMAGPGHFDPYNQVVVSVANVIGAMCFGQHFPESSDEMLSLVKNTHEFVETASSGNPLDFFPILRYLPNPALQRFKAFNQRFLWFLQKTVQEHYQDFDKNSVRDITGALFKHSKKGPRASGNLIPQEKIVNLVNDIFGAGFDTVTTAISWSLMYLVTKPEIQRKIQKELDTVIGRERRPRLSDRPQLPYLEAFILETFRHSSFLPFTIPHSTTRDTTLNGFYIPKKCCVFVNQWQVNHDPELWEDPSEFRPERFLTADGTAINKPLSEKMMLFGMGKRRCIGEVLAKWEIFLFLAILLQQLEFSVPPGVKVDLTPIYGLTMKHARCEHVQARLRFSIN

Cytochrome P450 3A4 = Cytochrome P450 3A4 (Homo sapiens, UniProt P08684); assay: Inhibition of cytochrome P450 3A4 (human)
Cavia porcellus [4] = species: Cavia porcellus; assay: Electrophysiological effect on isolated guinea pig heart as change in coronary perfusion pressure at 3 uM; format: functional
Cavia porcellus [5] = species: Cavia porcellus; assay: Electrophysiological effect on isolated guinea pig heart as change in H-V interval at 3 uM; format: functional
Cavia porcellus [6] = species: Cavia porcellus; assay: Electrophysiological effect on isolated guinea pig heart as change in S-H interval at 3 uM; format: functional

Cytochrome P450 2C9, sequence (P11712 whole entry): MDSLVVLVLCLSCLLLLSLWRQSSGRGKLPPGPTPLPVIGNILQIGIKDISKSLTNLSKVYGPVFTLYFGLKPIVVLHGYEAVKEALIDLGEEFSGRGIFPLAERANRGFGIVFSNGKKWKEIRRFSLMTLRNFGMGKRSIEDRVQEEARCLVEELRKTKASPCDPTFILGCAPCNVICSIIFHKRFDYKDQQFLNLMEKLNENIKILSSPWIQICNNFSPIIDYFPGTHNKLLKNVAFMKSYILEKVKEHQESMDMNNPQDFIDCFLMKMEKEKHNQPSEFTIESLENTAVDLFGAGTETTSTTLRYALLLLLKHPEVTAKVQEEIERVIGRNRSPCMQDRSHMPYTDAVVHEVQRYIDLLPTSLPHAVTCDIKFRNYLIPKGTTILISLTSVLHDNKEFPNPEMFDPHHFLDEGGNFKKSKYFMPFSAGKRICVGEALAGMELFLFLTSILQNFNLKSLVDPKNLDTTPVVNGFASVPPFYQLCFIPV
Cytochrome P450 3A4, sequence (P08684 whole entry, the tested form may be a part): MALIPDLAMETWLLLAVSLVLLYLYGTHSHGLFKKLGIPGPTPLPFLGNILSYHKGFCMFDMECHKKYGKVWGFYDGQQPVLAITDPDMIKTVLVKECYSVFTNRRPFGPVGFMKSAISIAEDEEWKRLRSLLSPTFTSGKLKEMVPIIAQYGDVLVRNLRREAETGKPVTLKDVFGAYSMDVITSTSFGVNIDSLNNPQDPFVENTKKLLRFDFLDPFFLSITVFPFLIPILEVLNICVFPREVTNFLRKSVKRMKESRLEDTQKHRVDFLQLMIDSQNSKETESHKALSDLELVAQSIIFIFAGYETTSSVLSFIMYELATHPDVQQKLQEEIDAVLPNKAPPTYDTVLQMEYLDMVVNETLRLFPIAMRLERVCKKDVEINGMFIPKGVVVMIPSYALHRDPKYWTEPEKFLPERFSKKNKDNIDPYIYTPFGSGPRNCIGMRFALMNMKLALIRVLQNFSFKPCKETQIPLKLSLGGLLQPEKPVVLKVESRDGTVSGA

Row | Structure (SMILES) | remaining at 0.5 h [1] [%] | also measured
1 | Cc1nc2cc(OC[C@H](O)CN3CCN(CC(=O)Nc4cc(Cl)c(Cl)c(Cl)c4)CC3)ccc2s1 | 34 | –
2 | Cc1nc2cc(OC[C@H](O)CN3CCN(CC(=O)N[C@@H]4CCc5ccccc54)CC3)ccc2s1 | – | inhibition [2]: 50%
3 | Cc1nc2cc(OC[C@H](O)CN3CCN(CC(=O)N[C@@H](C)c4ccc(F)cc4)CC3)ccc2s1 | 10 | –
4 | Cc1nc2cc(OC[C@H](O)CN3CCN(CC(=O)Nc4ccc(C(N)=O)cc4)CC3)ccc2s1 | – | inhibition [3]: 35%
5 | Cc1nc2cc(OC[C@H](O)CN3CCN(CC(=O)Nc4cccc5cccnc45)CC3)ccc2s1 | 12 | –
6 | Cc1nc2cc(OC[C@H](O)CN3CCN(CC(=O)Nc4ccc(Cl)c(Cl)c4)CC3)ccc2s1 | 29 | –
7 | Cc1nc2cc(OC[C@H](O)CN3CCN(CC(=O)NCc4ccc(Cl)cc4)CC3)ccc2s1 | 16 | –
8 | Cc1nc2cc(OC[C@H](O)CN3CCN(CC(=O)N[C@H](C)c4ccc5ccccc5c4)CC3)ccc2s1 | 45 | –
9 | Cc1nc2cc(OC[C@H](O)CN3CCN(CC(=O)Nc4ccc5c(c4)CCC5)CC3)ccc2s1 | 15 | –
10 | Cc1nc2cc(OC[C@H](O)CN3CCN(CC(=O)Nn4nnc5ccccc54)CC3)ccc2s1 | – | inhibition [2]: 16%
11 | Cc1nc2cc(OC[C@H](O)CN3CCN(CC(=O)Nc4ccc(C(F)(F)F)cc4)CC3)ccc2s1 | 28 | –
12 | Cc1nc2cc(OC[C@H](O)CN3CCN(CC(=O)Nc4ccccc4-c4ccccc4)CC3)ccc2s1 | – | inhibition [2]: 39%
13 | Cc1nc2cc(OC[C@H](O)CN3CCN(CC(=O)N[C@H](C)c4cccc5ccccc45)CC3)ccc2s1 | – | inhibition [2]: 24%
14 | Cc1nc2cc(OC[C@H](O)CN3CCN(CC(=O)NC4Cc5ccccc5C4)CC3)ccc2s1 | 2 | –
15 | Cc1cc(NC(=O)CN2CCN(C[C@@H](O)COc3ccc4sc(C)nc4c3)CC2)c2ccccc2n1 | – | inhibition [2]: 40%

Continued, in another order:

Row | remaining at 0.5 h [1] [%] | Structure (SMILES) | also measured
16 | 63 | Cc1nc2cc(OC[C@H](O)CN3CCN(CC(=O)Nc4ccc(-c5ccccc5)cc4)CC3)ccc2s1 | IC50 (Cytochrome P450 2C9): 30 µM; IC50 (Cytochrome P450 1A2): 31 µM; IC50 (Cytochrome P450 3A4): 7.9 µM; Delta CPP (Cavia porcellus [4]): -6.6 mmHg; Delta H-V (Cavia porcellus [5]): 0.5 ms; Delta S-H (Cavia porcellus [6]): 5 ms
17 | 51 | Cc1ccc(NC(=O)CN2CCN(C[C@@H](O)COc3ccc4sc(C)nc4c3)CC2)cc1 | –
18 | 10 | Cc1nc2cc(OC[C@H](O)CN3CCN(CC(=O)N[C@@H](C)c4cccc5ccccc45)CC3)ccc2s1 | –
19 | 29 | Cc1nc2cc(OC[C@H](O)CN3CCN(CC(=O)NCC4CCCCC4)CC3)ccc2s1 | –
20 | 47 | Cc1nc2cc(OC[C@H](O)CN3CCN(CC(=O)Nc4ccccc4)CC3)ccc2s1 | –
21 | 23 | Cc1nc2cc(OC[C@H](O)CN3CCN(CC(=O)N[C@@H](C)c4ccccc4)CC3)ccc2s1 | –
